What was measured:
Type in all cases: functional
Enterococcus gallinarum = experiment: Antibacterial activity against Enterococcus gallinarum
Streptococcus mitis = experiment: Antibacterial activity against Streptococcus mitis
Summary of the method: (§1)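 Broth microdilution MIC following CLSI guidelines, in cation-adjusted Mueller-Hinton broth with 3% lysed horse blood. Plates incubated at 35°C. Clinical isolates and reference strains, with identity confirmed by standard microbiological methods.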

Enterococcus faecalis [1] = experiment: Antibacterial activity against VanB-resistant Enterococcus faecalis
Summary of the method: (§2)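 Broth microdilution MIC per CLSI guidelines, incubated at 35°C. Cation-adjusted Mueller-Hinton broth for nonfastidious organisms and staphylococci. Streptococci tested in the same broth with 3% lysed horse blood. Anaerobes tested in supplemented Brucella broth inside an anaerobe chamber (5% CO2, 5% H2, 90% N2), read after 48 h. Strains were mainly recent clinical isolates with confirmed identity.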

[2] = test system: Fusobacterium necrophorum; experiment: Antibacterial activity against Fusobacterium necrophorum
Summary of the method: (§3)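 Anaerobic broth microdilution MIC following CLSI guidelines, in supplemented Brucella broth. Run in an anaerobe chamber under 5% CO2, 5% H2 and 90% N2 at 35°C, and read after 48 h. Reported as MIC range, MIC50 and MIC90.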

[3] = test system: Bacteroides thetaiotaomicron; experiment: Antibacterial activity against Bacteroides thetaiotaomicron; summary of the method: as §3
Staphylococcus aureus [4] = experiment: Antibacterial activity against oxacillin-resistant Staphylococcus aureus; summary of the method: as §2
Klebsiella pneumoniae = experiment: Antibacterial activity against Klebsiella pneumoniae
Summary of the method: (§4)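 Broth microdilution MIC following CLSI guidelines, in cation-adjusted Mueller-Hinton broth, incubated at 35°C. Recent clinical isolates and reference strains, with identity confirmed by automated and standard microbiological methods. Results reported as MIC range, MIC50 and MIC90.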

Proteus mirabilis = experiment: Antibacterial activity against Proteus mirabilis; summary of the method: as §4
Streptococcus sanguinis = experiment: Antibacterial activity against Streptococcus sanguis; summary of the method: as §1
[5] = test system: Prevotella melaninogenica; experiment: Antibacterial activity against Prevotella melaninogenica; summary of the method: as §3
Staphylococcus aureus [6] = experiment: Antibacterial activity against vancomycin-intermediate Staphylococcus aureus; summary of the method: as §2
Enterobacter cloacae = experiment: Antibacterial activity against Enterobacter cloacae; summary of the method: as §4
[7] = test system: Stenotrophomonas maltophilia; experiment: Antibacterial activity against Stenotrophomonas maltophilia; summary of the method: as §4
Shigella flexneri = experiment: Antibacterial activity against Shigella flexneri; summary of the method: as §4
[8] = test system: Staphylococcus haemolyticus; experiment: Antibacterial activity against Staphylococcus haemolyticus
Summary of the method: (§5)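 Broth microdilution MIC following CLSI guidelines, in cation-adjusted Mueller-Hinton broth containing 3% lysed horse blood, incubated at 35°C. Clinical isolates with identity confirmed. Reported as MIC range, MIC50 and MIC90.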

Klebsiella aerogenes = experiment: Antibacterial activity against Enterobacter aerogenes; summary of the method: as §4
Streptococcus pneumoniae = experiment: Antibacterial activity against penicillin-resistant Streptococcus pneumoniae; summary of the method: as §2
Haemophilus influenzae = experiment: Antibacterial activity against beta-lactamase negative Haemophilus influenzae
Summary of the method: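 Broth microdilution MIC following CLSI guidelines, in Haemophilus test medium at 35°C.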

Actinomyces sp. = experiment: Antibacterial activity against Actinomyces sp.
Enterococcus faecium = experiment: Antibacterial activity against Enterococcus faecium; summary of the method: as §2
Staphylococcus aureus [9] = experiment: Antibacterial activity against oxacillin-susceptible Staphylococcus aureus
Summary of the method: (§6)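 MIC by CLSI broth microdilution for nonfastidious organisms, in cation-adjusted Mueller-Hinton broth incubated at 35°C.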

Prevotella bivia = experiment: Antibacterial activity against Prevotella bivia; summary of the method: as §3
Streptococcus equinus = experiment: Antibacterial activity against Streptococcus bovis; summary of the method: as §1
Enterococcus faecalis [10] = experiment: Antibacterial activity against Enterococcus faecalis; summary of the method: as §2
[11] = test system: Staphylococcus epidermidis; experiment: Antibacterial activity against oxacillin-susceptible Staphylococcus epidermidis; summary of the method: as §6
Citrobacter freundii = experiment: Antibacterial activity against Citrobacter freundii; summary of the method: as §4
Alloiococcus otitis = experiment: Antibacterial activity against Alloiococcus otitidis
Summary of the method: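 MIC by broth microdilution following CLSI guidelines, in cation-adjusted Mueller-Hinton broth with 3% lysed horse blood. Incubated at 35°C and read after 48 h. Reported as MIC range, MIC50 and MIC90.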

Prevotella corporis = experiment: Antibacterial activity against Prevotella corporis; summary of the method: as §3
Fusobacterium sp. = experiment: Antibacterial activity against Fusobacterium sp.; summary of the method: as §3
Clostridium perfringens = experiment: Antibacterial activity against Clostridium perfringens; summary of the method: as §2
Listeria monocytogenes = experiment: Antibacterial activity against Listeria monocytogenes; summary of the method: as §5
Serratia marcescens = experiment: Antibacterial activity against Serratia marcescens; summary of the method: as §4
Enterococcus faecalis [12] = experiment: Antibacterial activity against beta-lactamase positive Enterococcus faecalis; summary of the method: as §6
Prevotella buccae = experiment: Antibacterial activity against Prevotella buccae; conditions: Segatella buccae; summary of the method: as §3
Streptococcus agalactiae = experiment: Antibacterial activity against Streptococcus agalactiae; summary of the method: as §5
Citrobacter koseri = experiment: Antibacterial activity against Citrobacter diversus; summary of the method: as §4
[13] = test system: Enterococcus casseliflavus; experiment: Antibacterial activity against Enterococcus casseliflavus

COc1c(N2CCNC(C)C2)c(F)cc2c(=O)c(C(=O)O)cn(C3CC3)c12 (stereo unspecified) [GATIFLOXACIN]
0.03 µg/mL: MIC50 (Shigella flexneri) | MIC50 (Citrobacter koseri)
1 µg/mL: MIC90 (Enterococcus gallinarum) | MIC90 (Enterobacter cloacae) | MIC50 [7] | MIC50 (Klebsiella aerogenes) | MIC90 (Streptococcus pneumoniae) | MIC50 (Streptococcus equinus) | MIC90 (Streptococcus equinus) | MIC90 (Listeria monocytogenes) | MIC90 [13]
0.015 µg/mL: MIC [2] | MIC90 (Haemophilus influenzae) | MIC (Fusobacterium sp.)
32 µg/mL: MIC90 (Klebsiella aerogenes)
0.125 µg/mL: MIC50 [8] | MIC (Actinomyces sp.) | MIC50 (Staphylococcus aureus [9]) | MIC90 (Staphylococcus aureus [9]) | MIC [11]
0.06 µg/mL: MIC50 (Klebsiella pneumoniae) | MIC50 (Enterobacter cloacae) | MIC90 (Shigella flexneri) | MIC50 (Alloiococcus otitis) | MIC90 (Alloiococcus otitis) | MIC90 (Citrobacter koseri)
64 µg/mL: MIC90 (Enterococcus faecium)
0.008 µg/mL: MIC50 (Haemophilus influenzae)
0.25 µg/mL: MIC50 (Proteus mirabilis) | MIC50 [5] | MIC50 (Streptococcus pneumoniae) | MIC50 (Prevotella bivia) | MIC50 (Citrobacter freundii) | MIC50 (Prevotella corporis) | MIC50 (Serratia marcescens) | MIC (Enterococcus faecalis [12]) | MIC50 (Prevotella buccae) | MIC50 (Streptococcus agalactiae) | MIC90 (Streptococcus agalactiae)
16 µg/mL: MIC90 (Enterococcus faecalis [1]) | MIC90 [3] | MIC90 (Enterococcus faecalis [10]) | MIC90 (Citrobacter freundii)
4 µg/mL: MIC50 [3] | MIC50 (Staphylococcus aureus [4]) | MIC90 (Proteus mirabilis) | MIC90 [8] | MIC90 (Serratia marcescens)
8 µg/mL: MIC50 (Enterococcus faecalis [1]) | MIC90 (Staphylococcus aureus [4]) | MIC (Staphylococcus aureus [6]) | MIC90 [7] | MIC50 (Enterococcus faecium) | MIC50 (Enterococcus faecalis [10])
0.5 µg/mL: MIC50 (Enterococcus gallinarum) | MIC50 (Streptococcus mitis) | MIC90 (Streptococcus mitis) | MIC90 (Klebsiella pneumoniae) | MIC50 (Streptococcus sanguinis) | MIC90 (Streptococcus sanguinis) | MIC90 [5] | MIC90 (Prevotella bivia) | MIC90 (Prevotella corporis) | MIC50 (Clostridium perfringens) | MIC90 (Clostridium perfringens) | MIC50 (Listeria monocytogenes) | MIC90 (Prevotella buccae) | MIC50 [13]

Cc1c(N2CC[C@@H]([C@H](C)N)C2)c(F)cc2c(=O)[nH]c(=O)n(C3CC3)c12
16 µg/mL: MIC50 [3] | MIC90 (Klebsiella pneumoniae) | MIC90 (Enterobacter cloacae)
4 µg/mL: MIC50 (Klebsiella pneumoniae) | MIC90 (Shigella flexneri) | MIC90 (Enterococcus faecium) | MIC50 (Serratia marcescens)
0.015 µg/mL: MIC50 (Streptococcus agalactiae)
0.25 µg/mL: MIC50 (Enterococcus gallinarum) | MIC50 (Enterococcus faecalis [1]) | MIC50 (Staphylococcus aureus [4]) | MIC (Staphylococcus aureus [6]) | MIC50 [8] | MIC50 (Haemophilus influenzae) | MIC50 (Staphylococcus aureus [9]) | MIC90 (Staphylococcus aureus [9]) | MIC50 (Enterococcus faecalis [10]) | MIC50 (Listeria monocytogenes) | MIC90 (Listeria monocytogenes) | MIC50 [13] | MIC90 [13]
0.5 µg/mL: MIC90 (Enterococcus gallinarum) | MIC90 (Enterococcus faecalis [1]) | MIC90 (Staphylococcus aureus [4]) | MIC50 [5] | MIC90 (Haemophilus influenzae) | MIC50 (Prevotella bivia) | MIC90 (Enterococcus faecalis [10]) | MIC50 (Prevotella corporis) | MIC50 (Prevotella buccae)
0.03 µg/mL: MIC50 (Streptococcus mitis) | MIC50 (Streptococcus sanguinis) | MIC50 (Streptococcus pneumoniae) | MIC90 (Streptococcus agalactiae)
0.06 µg/mL: MIC90 (Streptococcus mitis) | MIC90 (Streptococcus sanguinis) | MIC90 (Streptococcus pneumoniae) | MIC50 (Streptococcus equinus) | MIC90 (Streptococcus equinus) | MIC (Enterococcus faecalis [12])
1 µg/mL: MIC90 [8] | MIC (Actinomyces sp.) | MIC50 (Enterococcus faecium)
8 µg/mL: MIC90 (Proteus mirabilis) | MIC50 (Klebsiella aerogenes) | MIC50 (Citrobacter freundii) | MIC90 (Clostridium perfringens) | MIC90 (Citrobacter koseri)
0.008 µg/mL: MIC50 (Alloiococcus otitis) | MIC90 (Alloiococcus otitis)
32 µg/mL: MIC90 [3] | MIC50 [7] | MIC90 (Serratia marcescens)
64 µg/mL: MIC90 [7] | MIC90 (Klebsiella aerogenes)
2 µg/mL: MIC50 (Proteus mirabilis) | MIC90 [5] | MIC50 (Enterobacter cloacae) | MIC50 (Shigella flexneri) | MIC90 (Prevotella bivia) | MIC90 (Prevotella corporis) | MIC50 (Clostridium perfringens) | MIC90 (Prevotella buccae) | MIC50 (Citrobacter koseri)
> 64 µg/mL: MIC90 (Citrobacter freundii)
0.125 µg/mL: MIC [2] | MIC [11] | MIC (Fusobacterium sp.)
